Results published in ChEMBL document CHEMBL1154422, “First characterization of heterogeneous resistance to imipenem in invasive nontypeable Haemophilus influenzae isolates” (2007).
Values after ≈ are worked out from the molar mass of the structure shown. Active and inactive are the calls of the source. The calls are words filed in the database; no cut-off is given here.

Tests used:
Haemophilus influenzae [1] = assay: Antimicrobial activity against imipenem-susceptible invasive nontypeable Haemophilus influenzae isolate 187 by Etest; format: functional
Summary of the method: (§1)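 Imipenem MIC read by Etest on Haemophilus test medium (HTM) agar following CLSI guidelines; inoculum about 3 × 10^8 to 4 × 10^8 CFU/ml. H. influenzae ATCC 49247 and ATCC 10211 served as quality controls. Interpretation used CLSI breakpoints. Strains were maintained on Vitox-supplemented chocolate agar at 37°C with 5% CO2.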

Haemophilus influenzae [2] = assay: Antimicrobial activity against imipenem-resistant invasive nontypeable Haemophilus influenzae isolate 183 by standard broth dilution method; format: functional
Summary of the method: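 Imipenem MIC by CLSI standard broth dilution method; inoculum 5 × 10^5 CFU/ml.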

Haemophilus influenzae [3] = assay: Antimicrobial activity against imipenem-susceptible Haemophilus influenzae Rd by Etest; format: functional
Summary of the method: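 Etest MIC on HTM agar per CLSI, inoculum 3 × 10^8 to 4 × 10^8 CFU/ml, with strains grown on Vitox-supplemented chocolate agar at 37°C with 5% CO2. Imipenem and ampicillin MICs were tested in triplicate on separate days and reported as the range. ATCC 49247 and ATCC 10211 were the quality controls.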

Haemophilus influenzae [4] = assay: Antimicrobial activity against imipenem-susceptible invasive nontypeable Haemophilus influenzae isolate 251 by Etest; format: functional
Summary of the method: (§2)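 Etest MIC on Haemophilus test medium (HTM) agar plates following CLSI guidelines, with a high inoculum (3 × 10^8 to 4 × 10^8 CFU/ml). Strains were maintained on Vitox-supplemented chocolate agar at 37°C with 5% CO2. H. influenzae ATCC 49247 and ATCC 10211 served as quality controls. Interpretation used CLSI breakpoints.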

Haemophilus influenzae [5] = assay: Antimicrobial activity against imipenem-resistant invasive nontypeable Haemophilus influenzae isolate 184 by standard broth dilution method; format: functional
Summary of the method: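 Broth dilution MIC per CLSI standard procedure. Inoculum 5 × 10^5 CFU/ml, lower than the Etest inoculum. Strain first grown on Vitox-supplemented chocolate agar at 37°C with 5% CO2. Beta-lactamase checked by nitrocefin stick test.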

Haemophilus influenzae [6] = assay: Antimicrobial activity against imipenem-susceptible invasive nontypeable Haemophilus influenzae isolate 244 by Etest; format: functional; summary of the method: as §1
Haemophilus influenzae [7] = assay: Antimicrobial activity against imipenem-resistant invasive nontypeable Haemophilus influenzae isolate 183 at 1.56 uM by Etest; format: functional, organism-based
Summary of the method: (§3)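 CCCP was made up as a 100 mM DMSO stock and added to HTM agar at final 3.12, 1.56, 0.781 or 0.390 μM. Imipenem Etest was run on these plates per CLSI on HTM agar.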

Haemophilus influenzae [8] = assay: Antimicrobial activity against Haemophilus influenzae Rd transformed with ftsI gene from imipenem-resistant invasive nontypeable Haemophilus influenzae isolate 183 by Etest; format: functional
Summary of the method: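 Recipient strain Rd (ATCC 51907) was electroporated with the PCR-amplified full-length ftsI gene plus flanking DNA from strain 183, then selected on HTM agar with 4 μg/ml imipenem. Imipenem MIC was then read by Etest on HTM agar per CLSI, in triplicate on separate days, and reported as a range.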

Haemophilus influenzae [9] = assay: Antimicrobial activity against Haemophilus influenzae ATCC 10211 by Etest; format: functional; summary of the method: as §2
Haemophilus influenzae [10] = assay: Antimicrobial activity against imipenem-resistant invasive nontypeable Haemophilus influenzae isolate 183 by Etest; format: functional; summary of the method: as §1
Haemophilus influenzae [11] = assay: Antimicrobial activity against imipenem-susceptible invasive nontypeable Haemophilus influenzae isolate 248 by Etest; format: functional; summary of the method: as §1
Haemophilus influenzae [12] = assay: Antimicrobial activity against imipenem-resistant invasive nontypeable Haemophilus influenzae isolate 184 by Etest in presence of 0.781 uM efflux pump inhibitor carbonyl cyanide m-chlorophenyl-hydrazone; format: functional, organism-based; summary of the method: as §3
Haemophilus influenzae [13] = assay: Antimicrobial activity against imipenem-resistant invasive nontypeable Haemophilus influenzae isolate 184 at 1.56 uM by Etest; format: functional, organism-based; summary of the method: as §3
Haemophilus influenzae [14] = assay: Antimicrobial activity against imipenem-resistant invasive nontypeable Haemophilus influenzae isolate 184 by Etest; format: functional; summary of the method: as §1
Haemophilus influenzae [15] = assay: Antimicrobial activity against imipenem-resistant invasive nontypeable Haemophilus influenzae isolate 184 by Etest in presence of 0.390 uM efflux pump inhibitor carbonyl cyanide m-chlorophenyl-hydrazone; format: functional, organism-based; summary of the method: as §3
Haemophilus influenzae [16] = assay: Antimicrobial activity against imipenem-resistant invasive nontypeable Haemophilus influenzae isolate 183 by Etest in presence of 0.781 uM efflux pump inhibitor carbonyl cyanide m-chlorophenyl-hydrazone; format: functional, organism-based; summary of the method: as §3
Haemophilus influenzae [17] = assay: Antimicrobial activity against imipenem-resistant invasive nontypeable Haemophilus influenzae isolate 183 by Etest in presence of 0.390 uM efflux pump inhibitor carbonyl cyanide m-chlorophenyl-hydrazone; format: functional, organism-based; summary of the method: as §3

| SMILES | MIC (Haemophilus influenzae [1]) | MIC (Haemophilus influenzae [2]) | MIC (Haemophilus influenzae [3]) | MIC (Haemophilus influenzae [4]) | MIC (Haemophilus influenzae [5]) | MIC (Haemophilus influenzae [6]) | Activity (Haemophilus influenzae [7]) | MIC (Haemophilus influenzae [8]) | MIC (Haemophilus influenzae [9]) | MIC (Haemophilus influenzae [10]) | MIC (Haemophilus influenzae [11]) | Activity (Haemophilus influenzae [12]) | Activity (Haemophilus influenzae [13]) | MIC (Haemophilus influenzae [14]) | Activity (Haemophilus influenzae [15]) | Activity (Haemophilus influenzae [16]) | Activity (Haemophilus influenzae [17]) |
| --- | --- | --- | --- | --- | --- | --- | --- | --- | --- | --- | --- | --- | --- | --- | --- | --- | --- |
| C[C@@H](O)[C@H]1C(=O)N2C(C(=O)O)=C(SCCNC=N)C[C@H]12 [IMIPENEM ANHYDROUS] | 1.5 µg/mL (≈ 5.01 µM) | 2 µg/mL (≈ 6.68 µM) | 0.38 µg/mL (≈ 1.27 µM) | 0.5 µg/mL (≈ 1.67 µM) | 1 µg/mL (≈ 3.34 µM) | 0.5 µg/mL (≈ 1.67 µM) | inactive | 4 µg/mL (≈ 13.4 µM) | 1.5 µg/mL (≈ 5.01 µM) | ≥ 32 µg/mL | 0.25 µg/mL (≈ 0.835 µM) | Active | inactive | ≥ 32 µg/mL | Active | Active | Active |
| O=C(N[C@H](CO)[C@H](O)c1ccc([N+](=O)[O-])cc1)C(Cl)Cl [CHLORAMPHENICOL] | 0.38 µg/mL (≈ 1.18 µM) | – | – | 0.25 µg/mL (≈ 0.774 µM) | – | 0.38 µg/mL (≈ 1.18 µM) | – | – | – | 0.38 µg/mL (≈ 1.18 µM) | 0.38 µg/mL (≈ 1.18 µM) | – | – | 0.5 µg/mL (≈ 1.55 µM) | – | – | – |
| CC1(C)S[C@@H]2[C@H](NC(=O)[C@H](N)c3ccccc3)C(=O)N2[C@H]1C(=O)O [AMPICILLIN] | 0.19 µg/mL (≈ 0.544 µM) | – | 0.064 µg/mL (≈ 0.183 µM) | 0.125 µg/mL (≈ 0.358 µM) | – | 0.25 µg/mL (≈ 0.715 µM) | – | 0.38 µg/mL (≈ 1.09 µM) | – | 0.75 µg/mL (≈ 2.15 µM) | 0.125 µg/mL (≈ 0.358 µM) | – | – | 0.5 µg/mL (≈ 1.43 µM) | – | – | – |
| CO/N=C(\C(=O)N[C@@H]1C(=O)N2C(C(=O)O)=C(CSc3nc(=O)c(O)nn3C)CS[C@H]12)c1csc(N)n1 [CEFTRIAXONE] | – | – | < 0.016 µg/mL | – | – | – | – | < 0.016 µg/mL | – | 0.032 µg/mL (≈ 0.0577 µM) | – | – | – | – | – | – | – |
| CO/N=C(\C(=O)N[C@@H]1C(=O)N2C(C(=O)O)=C(COC(C)=O)CS[C@H]12)c1csc(N)n1 [CEFOTAXIME] | 0.047 µg/mL (≈ 0.103 µM) | – | 0.5 µg/mL (≈ 1.1 µM) | 0.016 µg/mL (≈ 0.0351 µM) | – | 0.016 µg/mL (≈ 0.0351 µM) | – | – | – | 0.047 µg/mL (≈ 0.103 µM) | 0.016 µg/mL (≈ 0.0351 µM) | – | – | 0.125 µg/mL (≈ 0.274 µM) | – | – | – |
